# Only some compounds are listed: those with a hit (about 6% of all), similar ones and a draw of the others.
# HUVEC prolif 384 – inhibitors of human endothelial cell proliferation. 86,000 compounds, 1.1% hits. AID 648. viability, % at 10 µM (by protocol). HUVEC proliferation, CellTiter-Glo luminescence, 72 h; stronger effect = lower value;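 active = viability at or below 30%; inactive = viability above 30%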;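 note: 100% = median luminescence of DMSO-only cell control wells on each plate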
# Fibroblast inh – blocks proliferation of human lung fibroblasts; LL 47 human lung fibroblast viability, ATP luminescence; stronger effect = lower value; viability, % at 10 µM; 85,000 compounds, 1.1% hits; AID 719;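 active = viability at or below 50% in the single dose screen; inactive = viability above 50%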;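 note: compound exposure lasted 72 h before the ATP readout; 100% = median luminescence of untreated cell-only wells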
#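 Times – overnight cell rest, 72 h compound treatment at 37 °C · Test system – human lung fibroblast line LL 47, low passage · Amount – 1,150 cells in each well · Controls – cell-only wells, no compound · Doses – 0.1% DMSO in all compound wells · Measured by – CellTiter-Glo luminescence · Buffer or medium – IMEM plus 15% FBS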
# Pyk2 oligo antag – antagonists of human Pyk2 oligomerization; Q14289; AID 1347419; 99,000 compounds, 0.83% hits; z-score (the deposit names both 25 µM and 10 µM); Q293 cells, Pyk2 FERM NanoBiT luminescence; stronger effect = lower value;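 active = Z-score of -3 or lower, scaled per plate to the spread of control and sample wells; inactive = z-score above -3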;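 note: negative z-score means lost luminescence so less FERM oligomerization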
# Target sequence (Q14289 whole entry, looked up): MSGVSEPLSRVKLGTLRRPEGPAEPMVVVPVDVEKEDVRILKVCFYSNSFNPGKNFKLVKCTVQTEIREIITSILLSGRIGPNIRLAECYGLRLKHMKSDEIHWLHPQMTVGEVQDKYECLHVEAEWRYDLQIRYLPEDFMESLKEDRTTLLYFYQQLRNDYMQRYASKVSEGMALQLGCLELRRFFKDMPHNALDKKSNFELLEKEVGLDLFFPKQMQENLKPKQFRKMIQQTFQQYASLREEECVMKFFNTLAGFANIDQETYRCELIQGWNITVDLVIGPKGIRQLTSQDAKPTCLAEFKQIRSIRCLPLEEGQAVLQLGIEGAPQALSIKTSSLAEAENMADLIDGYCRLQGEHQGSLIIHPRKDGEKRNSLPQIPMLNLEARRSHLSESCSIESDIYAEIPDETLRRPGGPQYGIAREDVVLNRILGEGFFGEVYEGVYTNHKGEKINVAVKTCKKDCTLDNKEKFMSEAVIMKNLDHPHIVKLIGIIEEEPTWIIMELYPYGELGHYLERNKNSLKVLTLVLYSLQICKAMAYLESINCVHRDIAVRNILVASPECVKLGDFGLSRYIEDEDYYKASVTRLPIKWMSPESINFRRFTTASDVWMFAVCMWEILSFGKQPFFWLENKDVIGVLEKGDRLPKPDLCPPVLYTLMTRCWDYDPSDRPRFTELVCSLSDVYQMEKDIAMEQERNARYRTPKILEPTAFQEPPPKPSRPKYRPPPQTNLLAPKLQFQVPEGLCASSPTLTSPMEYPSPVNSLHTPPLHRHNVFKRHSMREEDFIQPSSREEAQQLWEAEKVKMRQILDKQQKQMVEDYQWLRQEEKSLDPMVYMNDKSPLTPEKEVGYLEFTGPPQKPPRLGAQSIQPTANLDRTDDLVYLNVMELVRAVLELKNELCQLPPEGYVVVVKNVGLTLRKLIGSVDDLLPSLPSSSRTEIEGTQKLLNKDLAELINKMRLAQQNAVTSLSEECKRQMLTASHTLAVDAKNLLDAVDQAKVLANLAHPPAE
# F-actin modifier – alters cytoskeleton assembly in HUVEC cells; HUVEC TNFa F-actin phalloidin imaging, high content; inhibition, % at 2 µM; 91,000 compounds, 0.18% hits; AID 836;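 active = inhibition above the batch mean plus 3 SD and confirmed as a hit by visual image inspection, cut at about 30% in these data, passing the limit was not always enough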
# Jurkat tox 60K – reduces viability or proliferation of Jurkat cells; Jurkat E6.1 viability, ATP luminescence, 48 h; AID 463; 56,000 compounds, 1.2% hits; inhibition, % at 4 µM;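 active = inhibition above the mean inhibition of all tested compounds plus 3 SD, cut at about 28% in these data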
# H69AR inhibit – blocks growth of human H69AR lung tumor cells | H69AR lung tumor viability, ATP luminescence, 72 h; stronger effect = lower value | viability, % at 10 µM | 85,000 compounds, 6% hits;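 active = viability at or below 40%; inactive = viability above 40%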;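 note: multidrug resistant small cell line overexpressing MRP-1 efflux transporter; 100% = mean luminescence of untreated control wells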
# * marks the source's active call; other numbers are inactive results; . = no result given.
SMILES,HUVEC prolif 384,Fibroblast inh,Pyk2 oligo antag,F-actin modifier,Jurkat tox 60K,H69AR inhibit
COC(=O)C1CCN(C(=O)COc2ccc(Cl)cc2)CC1,100,95,0.22,15,3,95
Cc1cc(N2CCN(C)CC2)nc2ccc(NC(=O)c3ccc(Br)o3)cc12,8.2*,43*,-0.61,.,.,4.2*
CCOC(=O)CSC1=C(C#N)C(c2ccc(C)cc2)C(C(=O)OC)C(=O)N1 (centres undefined),103,99,0.57,-9,.,74
CN(Cc1ccccc1)S(=O)(=O)c1ccc(C(=O)Nc2nnc(C3CC3)o2)cc1,.,.,-2.1,19,100*,.
O=C(CCN1CCN(CCC(=O)c2ccccc2)CC1)c1ccccc1,96,93,.,.,0,1.2*
COc1ccc(-c2csc(Nc3cccnc3)n2)cc1OC,92,104,0.18,0,.,71
O=C1CN(C(=O)COC(=O)Cc2ccsc2)c2ccccc2N1,91,99,0.15,-3,-3,81
Cc1cc(C)nc(SC2=CS(=O)(=O)c3ccccc32)n1,94,58,-0.89,-1,12,5.8*
CCOCC(=O)Nc1nc(-c2ccccc2)c(CC)s1,83,110,0.11,-16,.,66
CCCCN(Cc1ccco1)C(=O)Cn1ncc2c(=O)oc3ccc(C)cc3c21,.,.,.,-1,.,.
Cc1ccc(COn2c(-c3ccc(Cl)cc3Cl)nc3ncccc32)cc1,83,92,-0.99,-10,.,39*
O=S(=O)(c1ccc(Cl)cc1)N1CCC(n2cnc3cc(C(F)(F)F)ccc32)CC1,94,103,-0.57,-6,.,35*
Cc1cc(-c2n[nH]c(=S)o2)c(C)n1-c1ccccc1,90,99,.,7,.,38*
COCCNC(=O)c1c(N)n(-c2ccccc2)c2nc3ccccc3nc12,77,89,-0.15,18,.,61
Cc1n[nH]c(C)c1N1C(=O)c2cccc3c(N4CCCCCC4)ccc(c23)C1=O,84,87,0.01,-6,7,35*
COc1cccc(C(=O)Nc2cccc(-c3nnc(-c4ccco4)o3)c2)c1,45,97,-1.2,-10,.,38*
O=c1cc(Nc2ccc3c(c2)OCCO3)[nH]c(=O)n1-c1ccc(Cl)cc1,74,90,.,.,10,8.8*
COc1ccccc1NCC(O)Cn1c2ccccc2c2ccccc21 (centres undefined),61,86,-0.39,.,.,17*
Nc1c(C(=O)NCCN2CCOCC2)c2nc3ccccc3nc2n1-c1ccc2c(c1)OCO2,85,75,-0.32,.,-12,36*
Cc1cc2nc(SCC(=O)N(C)C)c3c(c2cc1C)CCCC3,.,.,0.06,-2,.,.
CN(c1ccccc1)S(=O)(=O)c1ccc(NC(=O)c2ccc(-c3ccccc3)cc2)cc1,.,.,-0.42,9,.,.
Cc1ccc2c(C)ccc(O)c2n1,17*,89,0.57,.,.,29*
O=C1N[C@@H](Cc2cnc[nH]2)C(=O)N2CCC[C@@H]12,107,99,.,.,.,95
CCCCN=CC1=C(O)C(C(=O)OC)C(C)(C)CC1=O (centres undefined),95,99,-0.93,2,4,99
CCN(CC)S(=O)(=O)c1ccc(NC2=NS(=O)(=O)c3ccccc32)cc1,90,108,-0.61,-19,.,83
SMILES,HUVEC prolif 384,Fibroblast inh,Pyk2 oligo antag,F-actin modifier,Jurkat tox 60K,H69AR inhibit
Nc1nnnn1/N=C/c1cc(Cl)cc(Cl)c1OCc1ccc(Cl)cc1Cl,89,91,-0.03,12,.,22*
CC1=CC(C)(C)N(C(=O)c2ccccc2)c2ccc(C)cc21,103,96,-0.76,-17,.,86
Cc1ccnc(NC(=O)CCC(=O)N(CC(=O)NC2CCCCC2)Cc2ccc3c(c2)OCO3)c1,101,93,.,.,7,94
CC(C)(/C=N/O)/[N+]([O-])=C/C=[N+](\[O-])C(C)(C)/C=N/O,96,92,1.5,6,-9,89
CCc1nc(C)cn1S(=O)(=O)c1cc(C)c(OC)c(C)c1C,66,83,0.71,-5,.,89
CCCCCOC(=O)c1cc(=O)[nH]c2ccccc12,45,90,-3.5*,-4,2,75
Cc1ccc(C2CN(C)C3(C(=O)Nc4ccccc43)C23COc2ccccc2C3=O)cc1 (centres undefined),.,.,-3.6*,11,.,.
O=c1nc2ccccc2c2n1CC(CN1CCN(c3ccccc3F)CC1)N2 (centres undefined),.,.,-0.56,-16,.,.
Cc1ccc(C(=O)c2coc3c2C(=O)C(=O)c2ccccc2-3)cc1,3.5*,47*,-2.4,12,.,1.8*
CC(C)OCCCNC(=O)c1c(N)n(/N=C/c2ccccn2)c2nc3ccccc3nc12,76,102,-0.89,17,4,23*
Nn1c(-c2cccs2)nc2sc3c(c2c1=O)CCCC3,69,84,-0.34,-24,11,31*
COc1ccc(/C=C/C(O)=C2/C(=O)N(C)C3(C)CC2c2ccccc2O3)cc1 (centres undefined),82,76,-1.3,-5,10,3.0*
N#Cc1c(N)nc(SCC(=O)NC2CCCCC2)c(C#N)c1-c1ccc(Cl)cc1,66,66,0.09,27,-1,36*
CCC(c1nnnn1CCc1ccccc1)N(Cc1ccco1)Cc1cc2cc(C)cc(C)c2[nH]c1=O (centres undefined),82,83,-0.44,-20,8,26*
CC1=C(C(=O)Nc2ccccc2)C(c2cccc([N+](=O)[O-])c2)Nc2nc3ccccc3n21 (centres undefined),91,96,-1,-10,.,35*
Cc1ccc2nc(NC(=O)CNS(=O)(=O)c3ccc(Br)s3)sc2c1,81,90,-0.31,0,9,78
O=c1c2ccccc2nc(SCc2nnc(-c3ccccc3)o2)n1-c1ccccc1,91,92,-2.7,.,-2,86
CCOc1cc(C)c(Cl)cc1S(=O)(=O)NCC1CCCO1 (centres undefined),100,97,-0.1,-19,0,89
O=S(=O)(Nc1nc2ccccc2[nH]1)c1ccccc1,83,96,0.58,-10,8,91
O=C(c1nn2cccnc2c1Cl)N1CCN(c2ccccc2)CC1,91,95,-0.6,-1,-1,104
COc1ccc(CCn2c(C)c(C(C)=O)c3cc(OC(=O)c4ccco4)ccc32)cc1OC,92,108,-1.4,-6,.,80
COc1ccc(OC)c(-n2nnnc2SCC(=O)Nc2nc(C)c(C)s2)c1,78,97,-1.2,15,5,20*
N#CC1=C(C2CC2)CC(c2ccccc2)C(C#N)=C1N (centres undefined),71,81,-0.79,-3,2,39*
COc1ccc(OC)c(C2CC(=O)c3c([nH]c(C(=O)OC(C)C)c3C)C2)c1 (centres undefined),31,56,.,7,98*,28*
O=S(=O)(Cc1ccccc1)NCC1CCCO1 (centres undefined),100,104,0.35,.,0,105
Cc1nnc(NC(=O)CSc2nnc(Cc3cccn3C)n2CCc2ccccc2)s1,105,96,0.31,-3,8,71
COc1ccc(OC)c(S(=O)(=O)n2cnc3cc(C)c(C)cc32)c1,72,89,0.77,-33,7,40
CCCn1c(CNc2ccccc2O)nc2ccccc21,100,101,-0.82,-13,-6,27*
